{
  "source": "ChEMBL document CHEMBL5678815",
  "about": "(Clin Cancer Res, 2017)",
  "key": {"[1]": {"target": "Mitogen-activated protein kinase kinase kinase 4 (Homo sapiens) (UniProt Q9Y6R4)", "sequence (Q9Y6R4 whole entry)": "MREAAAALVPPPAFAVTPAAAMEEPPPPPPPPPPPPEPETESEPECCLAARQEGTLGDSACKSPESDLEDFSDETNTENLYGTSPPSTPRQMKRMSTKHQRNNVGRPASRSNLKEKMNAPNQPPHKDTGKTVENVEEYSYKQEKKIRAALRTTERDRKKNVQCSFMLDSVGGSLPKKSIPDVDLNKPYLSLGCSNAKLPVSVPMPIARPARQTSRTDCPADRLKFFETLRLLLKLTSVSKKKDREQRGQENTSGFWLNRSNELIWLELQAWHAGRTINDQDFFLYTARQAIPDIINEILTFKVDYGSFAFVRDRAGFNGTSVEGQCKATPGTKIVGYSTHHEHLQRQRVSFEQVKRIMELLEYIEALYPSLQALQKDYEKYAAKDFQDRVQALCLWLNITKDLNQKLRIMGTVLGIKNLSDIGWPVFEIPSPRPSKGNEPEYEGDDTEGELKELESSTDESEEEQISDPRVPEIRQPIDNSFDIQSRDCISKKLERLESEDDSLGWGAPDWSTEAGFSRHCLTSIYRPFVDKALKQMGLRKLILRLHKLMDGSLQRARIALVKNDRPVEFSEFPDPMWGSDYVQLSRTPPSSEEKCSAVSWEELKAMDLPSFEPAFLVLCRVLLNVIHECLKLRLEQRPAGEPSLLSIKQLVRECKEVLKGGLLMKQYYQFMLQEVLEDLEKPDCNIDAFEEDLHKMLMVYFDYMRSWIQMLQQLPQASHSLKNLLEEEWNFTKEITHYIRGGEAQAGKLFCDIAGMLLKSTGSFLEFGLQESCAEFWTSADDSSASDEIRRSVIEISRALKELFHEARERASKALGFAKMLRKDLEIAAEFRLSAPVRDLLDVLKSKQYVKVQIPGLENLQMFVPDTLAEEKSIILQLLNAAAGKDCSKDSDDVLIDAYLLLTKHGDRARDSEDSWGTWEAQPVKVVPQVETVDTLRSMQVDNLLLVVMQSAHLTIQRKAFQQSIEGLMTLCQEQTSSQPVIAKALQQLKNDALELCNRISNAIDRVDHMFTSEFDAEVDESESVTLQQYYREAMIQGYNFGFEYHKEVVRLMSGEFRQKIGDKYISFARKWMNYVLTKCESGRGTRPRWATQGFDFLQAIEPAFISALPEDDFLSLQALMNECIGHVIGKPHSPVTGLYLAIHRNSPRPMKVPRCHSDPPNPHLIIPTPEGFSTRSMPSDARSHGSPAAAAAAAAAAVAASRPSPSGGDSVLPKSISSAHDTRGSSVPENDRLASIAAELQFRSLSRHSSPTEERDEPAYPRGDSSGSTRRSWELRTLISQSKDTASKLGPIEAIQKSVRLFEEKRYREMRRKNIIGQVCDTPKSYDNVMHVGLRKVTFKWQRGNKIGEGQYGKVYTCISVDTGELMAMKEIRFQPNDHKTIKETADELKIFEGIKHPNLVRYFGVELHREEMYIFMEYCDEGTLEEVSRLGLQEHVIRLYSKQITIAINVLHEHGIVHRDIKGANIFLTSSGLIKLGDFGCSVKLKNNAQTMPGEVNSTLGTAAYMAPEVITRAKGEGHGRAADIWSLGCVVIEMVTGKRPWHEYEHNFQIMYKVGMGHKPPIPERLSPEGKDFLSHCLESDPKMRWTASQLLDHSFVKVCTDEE", "test": "Inhibition of human MAP3K4 assessed as remaining activity at 1 uM by ATP-competition binding assay relative to control", "outline": "(§1)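 Single-point profiling at 1μM in an ATP-site-dependent competition binding assay across a panel of 395 human kinases, including mutant forms. The read-out is kinase binding signal in the presence of test agent, expressed as inhibition relative to the control signal. This screen assessed noncovalent binding interactions.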"}, "[2]": {"target": "Calcium/calmodulin-dependent protein kinase type II subunit alpha (Homo sapiens) (UniProt Q9UQM7)", "sequence (Q9UQM7 whole entry)": "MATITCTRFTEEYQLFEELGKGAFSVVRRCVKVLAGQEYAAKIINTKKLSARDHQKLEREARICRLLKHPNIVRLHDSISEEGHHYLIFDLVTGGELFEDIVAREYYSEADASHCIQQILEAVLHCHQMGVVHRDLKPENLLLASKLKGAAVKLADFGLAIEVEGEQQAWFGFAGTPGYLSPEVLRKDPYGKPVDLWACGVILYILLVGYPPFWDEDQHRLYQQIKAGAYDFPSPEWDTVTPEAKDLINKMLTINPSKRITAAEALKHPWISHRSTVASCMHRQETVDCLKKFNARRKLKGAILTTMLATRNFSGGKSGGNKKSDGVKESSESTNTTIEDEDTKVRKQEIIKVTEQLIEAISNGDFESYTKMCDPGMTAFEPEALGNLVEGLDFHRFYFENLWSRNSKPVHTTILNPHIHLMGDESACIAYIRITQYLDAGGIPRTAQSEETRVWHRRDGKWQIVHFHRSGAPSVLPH", "test": "Inhibition of human CAMK2A assessed as remaining activity at 1 uM by ATP-competition binding assay relative to control", "outline": "(§2)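 KINOMEscan ATP-site-dependent competition binding panel of 395 human kinases, with compound tested at 1 μM. Binding is reported as remaining signal relative to control.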"}, "[3]": {"target": "Tyrosine-protein kinase Mer (Homo sapiens) (UniProt Q12866)", "test": "Inhibition of human MERTK assessed as remaining activity at 1 uM by ATP-competition binding assay relative to control", "outline": "as §1"}, "[4]": {"target": "Casein kinase I isoform epsilon (Homo sapiens) (UniProt P49674)", "sequence (P49674 whole entry, looked up, canonical isoform)": "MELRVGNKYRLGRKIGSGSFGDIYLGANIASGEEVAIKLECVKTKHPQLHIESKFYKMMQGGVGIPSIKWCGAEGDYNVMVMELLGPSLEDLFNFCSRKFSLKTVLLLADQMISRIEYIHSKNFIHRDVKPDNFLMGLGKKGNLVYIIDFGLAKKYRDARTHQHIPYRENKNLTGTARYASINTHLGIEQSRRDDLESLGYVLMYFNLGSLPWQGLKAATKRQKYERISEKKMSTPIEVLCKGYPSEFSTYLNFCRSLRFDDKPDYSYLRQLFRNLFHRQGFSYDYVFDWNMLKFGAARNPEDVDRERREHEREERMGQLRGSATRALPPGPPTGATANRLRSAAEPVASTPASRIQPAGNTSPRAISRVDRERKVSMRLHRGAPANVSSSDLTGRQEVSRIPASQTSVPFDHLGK", "test": "Inhibition of human CSNK1E assessed as remaining activity at 1 uM by ATP-competition binding assay relative to control", "outline": "as §2"}, "[5]": {"target": "Serine/threonine-protein kinase N1 (Homo sapiens) (UniProt Q16512)", "test": "Inhibition of human PKN1 assessed as remaining activity at 1 uM by ATP-competition binding assay relative to control", "outline": "(§3)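 Single-concentration (1 μM) screen in an ATP-site-dependent competition binding assay (KINOMEscan, outsourced) covering 395 human kinases, mutants included. Non-covalent binding was read as the remaining signal relative to the control signal.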"}, "[6]": {"tested_on": "Epidermal growth factor receptor (Homo sapiens), P00533 [UNDEFINED MUTATION]", "test": "Inhibition of human EGFR L747-E749del/A750P mutant assessed as remaining activity at 1 uM by ATP-competition binding assay relative to control", "outline": "(§4)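 KINOMEscan ATP-site-dependent competition binding assay across a 395-kinase human panel including mutants; compound tested at 1μM; binding expressed relative to control signal.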"}, "[7]": {"target": "Mitogen-activated protein kinase kinase kinase 13 (Homo sapiens) (UniProt O43283)", "test": "Inhibition of human LZK assessed as remaining activity at 1 uM by ATP-competition binding assay relative to control", "outline": "as §1"}, "[8]": {"target": "Ephrin type-B receptor 2 (Homo sapiens) (UniProt P29323)", "test": "Inhibition of human EPHB2 assessed as remaining activity at 1 uM by ATP-competition binding assay relative to control", "outline": "as §1"}, "[9]": {"target": "NT-3 growth factor receptor (Homo sapiens) (UniProt Q16288)", "test": "Inhibition of human TRKC assessed as remaining activity at 1 uM by ATP-competition binding assay relative to control", "outline": "as §3"}, "[10]": {"target": "Ephrin type-A receptor 1 (Homo sapiens) (UniProt P21709)", "test": "Inhibition of human EPHA1 assessed as remaining activity at 1 uM by ATP-competition binding assay relative to control", "outline": "as §2"}, "[11]": {"target": "Serine/threonine-protein kinase 4 (Homo sapiens) (UniProt Q13043)", "test": "Inhibition of human MST1 assessed as remaining activity at 1 uM by ATP-competition binding assay relative to control", "outline": "as §1"}, "[12]": {"target": "Homeodomain-interacting protein kinase 4 (Homo sapiens) (UniProt Q8NE63)", "test": "Inhibition of human HIPK4 assessed as remaining activity at 1 uM by ATP-competition binding assay relative to control", "outline": "as §1"}, "[13]": {"target": "Dual specificity testis-specific protein kinase 1 (Homo sapiens) (UniProt Q15569)", "test": "Inhibition of human TESK1 assessed as remaining activity at 1 uM by ATP-competition binding assay relative to control", "outline": "as §3"}, "[14]": {"target": "SRSF protein kinase 1 (Homo sapiens) (UniProt Q96SB4)", "test": "Inhibition of human SRPK1 assessed as remaining activity at 1 uM by ATP-competition binding assay relative to control", "outline": "as §3"}, "[15]": {"target": "Epidermal growth factor receptor (Homo sapiens) (UniProt P00533)", "test": "Inhibition of human EGFR assessed as remaining activity at 1 uM by ATP-competition binding assay relative to control", "outline": "as §2"}, "[16]": {"tested_on": "Splenocyte", "test": "In vivo inhibition of BCR signaling in female […] mouse assessed as change in phospho-S6 expression at 25 mg/kg, po administered and measured after stimulation with anti-IgM for 18 h by flow cytometry analysis", "format": "functional, organism-based", "outline": "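Female C57BL/6 mice (5/group) received vehicle or 25 mg/kg drug by oral gavage at time zero, with spleens taken at time points from 3 to 24 h. Splenocytes were stimulated ex vivo with goat anti-mouse IgM at 10μg/mL for 18 h at 37°C in 5% CO2, then Fc-blocked and stained for CD19 plus CD69, CD86 or phospho-S6(S235/236), with 7-AAD to exclude dead cells. Read-out was flow cytometry on >5,000 gated CD19+ cells, compared with vehicle.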"}, "[17]": {"target": "Activin receptor type-1-like (Homo sapiens) (UniProt P37023)", "test": "Inhibition of human ACVRL1 assessed as remaining activity at 1 uM by ATP-competition binding assay relative to control", "outline": "as §2"}, "[18]": {"target": "Tyrosine-protein kinase Blk (Homo sapiens) (UniProt P51451)", "test": "Inhibition of human BLK assessed as remaining activity at 1 uM by ATP-competition binding assay relative to control", "outline": "as §2"}, "[19]": {"target": "Serine/threonine-protein kinase MARK2 (Homo sapiens) (UniProt Q7KZI7)", "test": "Inhibition of human MARK2 assessed as remaining activity at 1 uM by ATP-competition binding assay relative to control", "outline": "as §1"}, "[20]": {"target": "Tyrosine-protein kinase Tec (Homo sapiens) (UniProt P42680)", "test": "Inhibition of human TEC assessed as remaining activity at 1 uM by ATP-competition binding assay relative to control", "outline": "as §4"}, "[21]": {"tested_on": "CLL mononuclear cell", "test": "Antileukemic activity against human CLL mononuclear cells xenografted NSG mouse assessed as reduction in ki67 cells at 0.3 mg/ml preadministered with compound via drinking water and measured after 3 weeks by flow cytometry analysis", "format": "functional, cell-based", "outline": "(§5)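 Primary CLL patient mononuclear cells (1 × 10^8 per mouse) engrafted into NSG mice on day 0 after busulfan priming on day −1. Vehicle or drug was given in drinking water from day −1. Mice were killed 3 weeks after engraftment; spleens homogenized, filtered and RBC-lysed; whole blood collected. Six patients, 2–5 mice per patient; paired t-test per patient.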"}, "[22]": {"test": "Antitumor activity against human CLL mononuclear cells xenografted NSG mouse assessed as reduction in the phosphorylation of PLCgamma2 at 0.3 mg/ml preadministered with compound via drinking water and measured after 3 weeks by flow cytometry analysis relative to control", "format": "functional, CLL mononuclear cell", "parameters": "scale not given: the % may be the effect or the level left", "outline": "as §5"}, "[23]": {"target": "AP2-associated protein kinase 1 (Homo sapiens) (UniProt Q2M2I8)", "sequence (Q2M2I8 whole entry, looked up)": "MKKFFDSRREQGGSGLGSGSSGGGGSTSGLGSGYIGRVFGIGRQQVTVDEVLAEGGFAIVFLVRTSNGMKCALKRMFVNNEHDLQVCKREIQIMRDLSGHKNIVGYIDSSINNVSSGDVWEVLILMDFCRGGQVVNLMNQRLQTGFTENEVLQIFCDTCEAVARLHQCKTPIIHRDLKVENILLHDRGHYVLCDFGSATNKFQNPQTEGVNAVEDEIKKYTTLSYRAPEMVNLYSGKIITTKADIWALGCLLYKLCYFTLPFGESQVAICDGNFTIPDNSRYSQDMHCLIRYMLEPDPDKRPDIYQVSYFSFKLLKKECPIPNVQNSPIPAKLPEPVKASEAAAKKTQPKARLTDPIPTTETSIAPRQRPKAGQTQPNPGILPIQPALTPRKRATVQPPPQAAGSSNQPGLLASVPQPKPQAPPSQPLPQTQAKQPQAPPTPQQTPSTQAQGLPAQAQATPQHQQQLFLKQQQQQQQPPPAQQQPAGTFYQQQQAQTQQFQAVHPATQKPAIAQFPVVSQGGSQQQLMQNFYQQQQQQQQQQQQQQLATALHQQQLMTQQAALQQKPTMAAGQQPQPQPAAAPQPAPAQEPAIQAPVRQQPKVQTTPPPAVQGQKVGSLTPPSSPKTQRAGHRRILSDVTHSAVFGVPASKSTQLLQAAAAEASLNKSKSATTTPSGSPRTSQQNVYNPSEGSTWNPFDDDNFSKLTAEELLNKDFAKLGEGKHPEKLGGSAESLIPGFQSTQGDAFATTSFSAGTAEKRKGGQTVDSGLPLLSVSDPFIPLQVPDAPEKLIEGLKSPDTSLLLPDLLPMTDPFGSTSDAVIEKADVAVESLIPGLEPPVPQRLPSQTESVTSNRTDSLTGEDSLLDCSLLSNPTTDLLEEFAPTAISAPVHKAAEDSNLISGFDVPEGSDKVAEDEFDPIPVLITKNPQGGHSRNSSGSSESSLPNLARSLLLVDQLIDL", "test": "Inhibition of human AAK1 assessed as remaining activity at 1 uM by ATP-competition binding assay relative to control", "outline": "as §2"}, "[24]": {"target": "Receptor tyrosine-protein kinase erbB-4 (Homo sapiens) (UniProt Q15303)", "sequence (Q15303 whole entry)": "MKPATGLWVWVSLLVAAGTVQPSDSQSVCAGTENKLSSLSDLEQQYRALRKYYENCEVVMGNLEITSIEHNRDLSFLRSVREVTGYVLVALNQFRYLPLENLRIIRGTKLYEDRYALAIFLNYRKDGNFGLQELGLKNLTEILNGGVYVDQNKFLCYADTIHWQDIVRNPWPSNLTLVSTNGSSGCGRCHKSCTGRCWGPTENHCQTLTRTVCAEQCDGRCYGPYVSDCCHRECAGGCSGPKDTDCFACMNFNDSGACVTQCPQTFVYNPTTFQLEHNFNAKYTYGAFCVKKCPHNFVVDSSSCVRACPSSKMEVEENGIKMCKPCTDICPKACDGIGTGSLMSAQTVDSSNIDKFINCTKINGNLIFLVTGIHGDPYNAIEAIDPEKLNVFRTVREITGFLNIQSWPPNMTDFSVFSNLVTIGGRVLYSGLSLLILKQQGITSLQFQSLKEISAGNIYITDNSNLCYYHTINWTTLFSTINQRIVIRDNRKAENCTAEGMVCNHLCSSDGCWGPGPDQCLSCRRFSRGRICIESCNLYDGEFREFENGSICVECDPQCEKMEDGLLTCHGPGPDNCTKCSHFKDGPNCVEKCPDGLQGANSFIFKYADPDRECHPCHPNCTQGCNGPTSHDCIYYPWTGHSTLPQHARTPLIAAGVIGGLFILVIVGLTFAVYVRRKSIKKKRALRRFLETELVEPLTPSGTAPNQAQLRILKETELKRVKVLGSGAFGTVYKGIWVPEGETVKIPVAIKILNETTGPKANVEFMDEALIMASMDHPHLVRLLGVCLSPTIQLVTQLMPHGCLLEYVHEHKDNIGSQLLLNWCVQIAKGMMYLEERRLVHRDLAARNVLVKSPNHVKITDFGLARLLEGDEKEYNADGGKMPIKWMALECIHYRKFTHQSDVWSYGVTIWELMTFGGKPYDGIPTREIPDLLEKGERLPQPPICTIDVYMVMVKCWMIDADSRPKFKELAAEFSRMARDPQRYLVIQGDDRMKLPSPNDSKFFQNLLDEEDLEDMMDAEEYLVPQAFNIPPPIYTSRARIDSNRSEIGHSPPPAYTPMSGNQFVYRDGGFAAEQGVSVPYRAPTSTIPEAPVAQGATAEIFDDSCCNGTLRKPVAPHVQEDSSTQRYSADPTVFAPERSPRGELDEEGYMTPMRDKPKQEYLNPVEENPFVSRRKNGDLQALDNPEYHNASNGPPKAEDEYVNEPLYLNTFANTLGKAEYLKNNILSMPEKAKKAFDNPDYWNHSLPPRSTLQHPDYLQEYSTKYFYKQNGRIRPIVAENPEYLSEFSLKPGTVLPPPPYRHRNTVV", "test": "Inhibition of human ERBB4 at <100 nM by ATP-Competition Binding Assay"}, "[25]": {"target": "Receptor tyrosine-protein kinase erbB-4 (Homo sapiens) (UniProt Q15303)", "test": "Inhibition of human ERBB4 assessed as remaining activity at 1 uM by ATP-competition binding assay relative to control", "outline": "as §1"}, "[26]": {"target": "Serine/threonine-protein kinase pim-3 (Homo sapiens) (UniProt Q86V86)", "test": "Inhibition of human PIM3 assessed as remaining activity at 1 uM by ATP-competition binding assay relative to control", "outline": "as §3"}},
  "note": "Active and inactive are the calls of the source. The rule behind the calls is not given here.",
  "data": [
    {"smiles": "CC#CC(=O)N1CCC[C@H]1c1nc(-c2ccc(C(=O)Nc3ccccn3)cc2)c2c(N)nccn12", "note": "[ACALABRUTINIB]", "values": [
      {"measurement": "Activity", "setting": "[1]", "result": 86, "unit": "%"},
      {"measurement": "Activity", "setting": "[2]", "result": 90, "unit": "%"},
      {"measurement": "Activity", "setting": "[3]", "result": 77, "unit": "%"},
      {"measurement": "Activity", "setting": "[4]", "result": 90, "unit": "%"},
      {"measurement": "Activity", "setting": "[5]", "result": 94, "unit": "%"},
      {"measurement": "Activity", "setting": "[6]", "result": 87, "unit": "%"},
      {"measurement": "Activity", "setting": "[7]", "result": 83, "unit": "%"},
      {"measurement": "Activity", "setting": "[8]", "result": 69, "unit": "%"},
      {"measurement": "Activity", "setting": "[9]", "result": 99, "unit": "%"},
      {"measurement": "Activity", "setting": "[10]", "result": 76, "unit": "%"},
      {"measurement": "Activity", "setting": "[11]", "result": 87, "unit": "%"},
      {"measurement": "Activity", "setting": "[12]", "result": 88, "unit": "%"},
      {"measurement": "Activity", "setting": "[13]", "result": 83, "unit": "%"},
      {"measurement": "Activity", "setting": "[14]", "result": 67, "unit": "%"},
      {"measurement": "Activity", "setting": "[15]", "result": 75, "unit": "%"},
      {"measurement": "Activity", "setting": "[16]", "result": "Active"},
      {"measurement": "Activity", "setting": "[17]", "result": 76, "unit": "%"},
      {"measurement": "Activity", "setting": "[18]", "result": 61, "unit": "%"},
      {"measurement": "Activity", "setting": "[19]", "result": 59, "unit": "%"},
      {"measurement": "Activity", "setting": "[20]", "result": 6.4, "unit": "%"},
      {"measurement": "Activity", "setting": "[21]", "result": "Active"},
      {"measurement": "Activity", "setting": "[22]", "result": 68, "unit": "%"},
      {"measurement": "Activity", "setting": "[23]", "result": 86, "unit": "%"},
      {"measurement": "inhibition", "setting": "[24]", "result": "Active"},
      {"measurement": "Activity", "setting": "[25]", "result": 4.3, "unit": "%"},
      {"measurement": "Activity", "setting": "[26]", "result": 84, "unit": "%"}
    ]}
  ]
}
